Measurements published in ChEMBL document CHEMBL4251626, “4β-amidotriazole linked podophyllotoxin congeners: DNA topoisomerase-IIα inhibition and potential anticancer agents for prostate cancer” (Eur J Med Chem, 2018).
pIC50: −log10 of the molar value. The source made the active and inactive calls. No cut-off for these calls is given here.

Experiments:
[1] = test system: HeLa; assay: Antiproliferative activity against human HeLa cells after 48 hrs by MTT assay; format: functional, cell-based
Procedure, shortened: (§1)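 Cells in DMEM/10% FBS pre-incubated 24 h at 37 °C, then compound-treated 48 h (10 mM DMSO stock diluted in medium). MTT (10 µL of 5 mg/mL) added for 4 h; formazan dissolved in DMSO, absorbance read at 570 nm. IC50 = 50% inhibitory concentration, mean of three individual experiments.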

[2] = test system: MCF7; assay: Antiproliferative activity against human MCF7 cells after 48 hrs by MTT assay; format: functional, cell-based; conditions: MCF7, 48 h; procedure, shortened: as §1
[3] = test system: DU-145; assay: Antiproliferative activity against human DU145 cells after 48 hrs by MTT assay; format: functional, cell-based; conditions: DU-145, 48 h; procedure, shortened: as §1
[4] = test system: A549; assay: Antiproliferative activity against human A549 cells after 48 hrs by MTT assay; format: functional, cell-based; conditions: A549, 48 h; procedure, shortened: as §1
[5] = test system: HepG2; assay: Antiproliferative activity against human HepG2 cells after 48 hrs by MTT assay; format: functional, cell-based; conditions: HepG2, 48 h; procedure, shortened: as §1
[6] = test system: HT-29; assay: Antiproliferative activity against human HT-29 cells after 48 hrs by MTT assay; format: functional, cell-based; conditions: HT-29, 48 h; procedure, shortened: as §1
[7] = test system: NIH3T3; assay: Antiproliferative activity against mouse NIH/3T3 cells after 48 hrs by MTT assay; format: cell-based; conditions: NIH3T3, 48 h; procedure, shortened: as §1
[8] = test system: DU-145; assay: Cell cycle arrest in human DU145 cells assessed as accumulation at G2/M phase at 0.5 uM after 24 hrs by propidium iodide staining based flow cytometry relative to control; format: functional
Procedure, shortened: (§2)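 DU-145 cells (2x10^5/well) serum-starved 24 h to synchronize, then treated in complete medium for 24 h. Harvested and fixed in 70% ethanol at -20 °C for 30 min. RNase A (0.1 mg/mL, 37 °C, 30 min), then propidium iodide (50 µg/mL, 30 min on ice, dark). DNA content measured by flow cytometry.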

[9] = test system: DU-145; assay: Cell cycle arrest in human DU145 cells assessed as accumulation at G2/M phase at 1 uM after 24 hrs by propidium iodide staining based flow cytometry relative to control; format: functional; procedure, shortened: as §2
[10] = biological target: DNA topoisomerase 2-alpha (Homo sapiens) (UniProt P11388); assay: Poison activity at recombinant human topoisomerase-2 alpha assessed as linear DNA formation using pHOT1 kDNA as substrate at 100 uM after 10 mins by agarose gel electrophoresis method
Procedure, shortened: (§3)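 Five units human recombinant topo II, 10 min at 37 °C. Stopped with loading-dye stop buffer; products resolved on 1% agarose gel in TAE (catenated, decatenated, linear DNA).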

[11] = test system: DU-145; assay: Induction of apoptosis in human DU145 cells assessed as cell detachment from substratum at 0.5 to 1 uM after 24 hrs by phase contrast microscopic method; format: functional, cell-based
Procedure, shortened: (§4)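 DU-145 cells (2x10^5/well) plated overnight; medium replaced with fresh medium containing compound at indicated concentrations for 24 h. Cell morphology examined and photographed by phase-contrast microscopy.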

[12] = test system: DU-145; assay: Induction of apoptosis in human DU145 cells assessed as cell shrinkage at 0.5 to 1 uM after 24 hrs by phase contrast microscopic method; format: functional, cell-based; procedure, shortened: as §4
[13] = test system: DU-145; assay: Induction of apoptosis in human DU145 cells assessed as nuclear condensation at 0.5 to 1 uM after 24 hrs by Hoechst staining based fluorescence microscopic method; format: functional, cell-based
Procedure, shortened: (§5)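 DU-145 cells (1x10^5/well) incubated overnight, then treated 24 h. After three PBS washes, stained with Hoechst (1 µg/ml) for 20 min at 37 °C and washed. Imaged by fluorescence microscopy; random fields counted for chromatin condensation and nuclear fragmentation.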

[14] = test system: DU-145; assay: Induction of apoptosis in human DU145 cells assessed as nuclear fragmentation at 0.5 to 1 uM after 24 hrs by Hoechst staining based fluorescence microscopic method; format: functional, cell-based; procedure, shortened: as §5
[15] = test system: DU-145; assay: Induction of mitochondrial membrane potential loss in human DU145 cells […] at 0.5 to 1 uM after 24 hrs by JC1 staining based flow cytometry; format: functional, cell-based
Procedure, shortened: (§6)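 Cells (2x10^5/well) treated 24 h, trypsinized and pelleted (400 g, 5 min). Incubated with freshly made JC-1 working solution for 15 min at 37 °C, washed twice in assay buffer. Analysed by flow cytometry as percentage of J-aggregate versus J-monomer cells.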

[16] = test system: DU-145; assay: Induction of ROS production in human DU145 cells at 0.5 to 1 uM after 24 hrs by DCFDA staining based fluorescence microscopic method; format: functional, cell-based
Procedure, shortened: (§7)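 DU-145 cells (2x10^5/well) plated overnight, then treated 24 h at indicated concentrations. Medium replaced with DCFDA (10 µM) for 30 min at room temperature in the dark. After PBS washes, fluorescence was imaged by microscopy and reported as mean fluorescence intensity.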

[17] = test system: DU-145; assay: Antimigratory activity against human DU145 cells at 0.5 to 1 uM after 24 to 48 hrs by phase contrast microscopic based scratch assay; format: functional, cell-based
Procedure, shortened: (§8)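 DU-145 cells seeded at 2x10^5/well and grown to confluence; wound made with a sterile 200 µL tip, debris washed off with PBS. Fresh medium with compound at the indicated concentrations added. Migration followed by phase-contrast microscopy with images at 0, 24 and 48 h.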

[18] = test system: DU-145; assay: Induction of apoptosis in human DU145 cells assessed as live cells at 0.5 uM after 24 hrs by Annexin V-FITC/propidium iodide staining based flow cytometry (reference value: 96.3%); format: functional
[19] = test system: DU-145; assay: Induction of apoptosis in human DU145 cells assessed as early apoptotic cells at 0.5 uM after 24 hrs by Annexin V-FITC/propidium iodide staining based flow cytometry (reference value: 0.56%); format: functional
[20] = test system: DU-145; assay: Induction of apoptosis in human DU145 cells assessed as late apoptotic cells at 0.5 uM after 24 hrs by Annexin V-FITC/propidium iodide staining based flow cytometry (reference value: 1.49%); format: functional
[21] = test system: DU-145; assay: Induction of apoptosis in human DU145 cells assessed as necrotic cells at 0.5 uM after 24 hrs by Annexin V-FITC/propidium iodide staining based flow cytometry (reference value: 1.65%); format: functional
[22] = test system: DU-145; assay: Induction of apoptosis in human DU145 cells assessed as live cells at 1 uM after 24 hrs by Annexin V-FITC/propidium iodide staining based flow cytometry (reference value: 96.3%); format: functional
[23] = test system: DU-145; assay: Induction of apoptosis in human DU145 cells assessed as early apoptotic cells at 1 uM after 24 hrs by Annexin V-FITC/propidium iodide staining based flow cytometry (reference value: 0.56%); format: functional
[24] = test system: DU-145; assay: Induction of apoptosis in human DU145 cells assessed as late apoptotic cells at 1 uM after 24 hrs by Annexin V-FITC/propidium iodide staining based flow cytometry (reference value: 1.49%); format: functional
[25] = test system: DU-145; assay: Induction of apoptosis in human DU145 cells assessed as necrotic cells at 1 uM after 24 hrs by Annexin V-FITC/propidium iodide staining based flow cytometry (reference value: 1.65%); format: functional
[26] = biological target: DNA topoisomerase 2-alpha (Homo sapiens) (UniProt P11388); assay: Inhibition of recombinant human topoisomerase-2 alpha assessed as reduction in decatenation of pHOT1 kDNA at 100 uM after 10 mins by agarose gel electrophoresis method; procedure, shortened: as §3
[27] = test system: DU-145; assay: Induction of ROS production in human DU145 cells after 24 hrs by DCFDA staining based fluorescence microscopic method; format: functional, cell-based; procedure, shortened: as §7
[28] = test system: DU-145; assay: Induction of apoptosis in human DU145 cells after 24 hrs by Annexin V-FITC/propidium iodide staining based flow cytometry; format: functional, cell-based
[29] = test system: DU-145; assay: Cell cycle arrest in human DU145 cells assessed as accumulation at G2/M phase at 2 uM after 24 hrs by propidium iodide staining based flow cytometry relative to control; format: functional; procedure, shortened: as §2
[30] = test system: DU-145; assay: Induction of apoptosis in human DU145 cells assessed as morphological changes at 2 uM after 24 hrs by phase contrast microscopic method; format: functional, cell-based; procedure, shortened: as §4
[31] = test system: DU-145; assay: Induction of apoptosis in human DU145 cells assessed as nuclear condensation at 2 uM after 24 hrs by Hoechst staining based fluorescence microscopic method; format: functional, cell-based; procedure, shortened: as §5
[32] = test system: DU-145; assay: Induction of apoptosis in human DU145 cells assessed as nuclear fragmentation at 2 uM after 24 hrs by Hoechst staining based fluorescence microscopic method; format: functional, cell-based; procedure, shortened: as §5
[33] = test system: DU-145; assay: Induction of mitochondrial membrane potential loss in human DU145 cells […] at 2 uM after 24 hrs by JC1 staining based flow cytometry; format: functional, cell-based; procedure, shortened: as §6
[34] = test system: DU-145; assay: Induction of ROS production in human DU145 cells at 2 uM after 24 hrs by DCFDA staining based fluorescence microscopic method; format: functional, cell-based; procedure, shortened: as §7
[35] = test system: DU-145; assay: Antimigratory activity against human DU145 cells at 2 uM after 24 to 48 hrs by phase contrast microscopic based scratch assay; format: functional, cell-based; procedure, shortened: as §8
[36] = test system: DU-145; assay: Induction of apoptosis in human DU145 cells assessed as live cells at 2 uM after 24 hrs by Annexin V-FITC/propidium iodide staining based flow cytometry (reference value: 96.3%); format: functional
[37] = test system: DU-145; assay: Induction of apoptosis in human DU145 cells assessed as early apoptotic cells at 2 uM after 24 hrs by Annexin V-FITC/propidium iodide staining based flow cytometry (reference value: 0.56%); format: functional
[38] = test system: DU-145; assay: Induction of apoptosis in human DU145 cells assessed as late apoptotic cells at 2 uM after 24 hrs by Annexin V-FITC/propidium iodide staining based flow cytometry (reference value: 1.49%); format: functional
[39] = test system: DU-145; assay: Induction of apoptosis in human DU145 cells assessed as necrotic cells at 2 uM after 24 hrs by Annexin V-FITC/propidium iodide staining based flow cytometry (reference value: 1.65%); format: functional

Sequence of DNA topoisomerase 2-alpha (Homo sapiens) (P11388 whole entry): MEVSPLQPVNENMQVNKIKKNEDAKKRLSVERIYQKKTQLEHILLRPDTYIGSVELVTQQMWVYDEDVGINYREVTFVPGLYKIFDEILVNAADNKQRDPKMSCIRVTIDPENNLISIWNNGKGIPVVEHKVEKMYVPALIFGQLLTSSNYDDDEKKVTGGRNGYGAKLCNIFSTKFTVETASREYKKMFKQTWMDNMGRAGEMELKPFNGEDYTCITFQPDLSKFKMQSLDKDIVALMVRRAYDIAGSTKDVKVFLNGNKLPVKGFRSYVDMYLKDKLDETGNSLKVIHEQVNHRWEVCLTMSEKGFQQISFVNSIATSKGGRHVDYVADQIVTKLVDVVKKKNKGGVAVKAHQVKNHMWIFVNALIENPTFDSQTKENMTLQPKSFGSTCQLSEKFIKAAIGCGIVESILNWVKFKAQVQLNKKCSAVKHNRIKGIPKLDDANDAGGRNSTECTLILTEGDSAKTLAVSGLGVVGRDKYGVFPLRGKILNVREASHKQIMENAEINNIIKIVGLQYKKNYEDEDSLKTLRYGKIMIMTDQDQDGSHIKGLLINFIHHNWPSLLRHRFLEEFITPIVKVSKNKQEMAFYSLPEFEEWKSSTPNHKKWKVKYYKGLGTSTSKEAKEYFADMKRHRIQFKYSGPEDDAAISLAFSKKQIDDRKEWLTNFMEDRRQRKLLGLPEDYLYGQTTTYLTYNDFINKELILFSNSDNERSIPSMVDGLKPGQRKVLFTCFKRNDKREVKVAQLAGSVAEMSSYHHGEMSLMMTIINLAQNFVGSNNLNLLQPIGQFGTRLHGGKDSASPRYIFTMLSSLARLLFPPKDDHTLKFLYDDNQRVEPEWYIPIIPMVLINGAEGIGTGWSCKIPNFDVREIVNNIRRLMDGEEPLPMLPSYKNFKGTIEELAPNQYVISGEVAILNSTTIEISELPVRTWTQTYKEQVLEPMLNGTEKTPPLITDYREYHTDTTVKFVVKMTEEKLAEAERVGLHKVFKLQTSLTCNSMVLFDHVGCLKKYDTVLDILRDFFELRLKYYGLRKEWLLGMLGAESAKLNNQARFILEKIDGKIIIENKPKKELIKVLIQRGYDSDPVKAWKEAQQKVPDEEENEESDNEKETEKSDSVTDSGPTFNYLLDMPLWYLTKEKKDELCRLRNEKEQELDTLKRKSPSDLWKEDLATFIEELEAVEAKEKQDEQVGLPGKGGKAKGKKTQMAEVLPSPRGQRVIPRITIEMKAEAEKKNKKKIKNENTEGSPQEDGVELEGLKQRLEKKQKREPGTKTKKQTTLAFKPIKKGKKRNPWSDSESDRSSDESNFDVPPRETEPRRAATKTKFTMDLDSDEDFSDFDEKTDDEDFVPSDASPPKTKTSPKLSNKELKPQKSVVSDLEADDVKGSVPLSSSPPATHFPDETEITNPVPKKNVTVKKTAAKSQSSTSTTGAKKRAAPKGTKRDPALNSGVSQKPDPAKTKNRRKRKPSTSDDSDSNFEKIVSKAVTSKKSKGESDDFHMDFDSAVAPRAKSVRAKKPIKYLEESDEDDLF

SMILES | pIC50 [1] | pIC50 [2] | pIC50 [3] | pIC50 [4] | pIC50 [5] | pIC50 [6] | pIC50 [7] | Activity [8] [%] | Activity [9] [%] | Activity [10] | Activity [11] | Activity [12] | Activity [13] | Activity [14] | Activity [15] | Activity [17] | Activity [18] [%] | Activity [19] [%] | Activity [20] [%] | Activity [21] [%] | also measured
COc1cc([C@@H]2c3cc4c(cc3C(NC(=O)c3cn(-c5ccc(Cl)cc5)nn3)[C@H]3COC(=O)[C@H]23)OCO4)cc(OC)c1OC (single isomer, unassigned) | 6.11 | 6.01 | 6.15 | 5.92 | 6.11 | 5.39 | 4.05 | 31.94 | 35.61 | Active | Active | Active | Active | Active | inactive | inactive | 93.72 | 3.94 | 1.93 | 0.41 | Activity [16]: Active; Activity [22]: 93.69%; Activity [23]: 4.35%; Activity [24]: 1.8%; Activity [25]: 0.16%
COc1cc([C@@H]2c3cc4c(cc3C(NC(=O)c3cn(-c5ccc(C(F)(F)F)cc5)nn3)[C@H]3COC(=O)[C@H]23)OCO4)cc(OC)c1OC (single isomer, unassigned) | 5.92 | 5.87 | 6.05 | 5.71 | 5.92 | 5.36 | 4.08 | 52.42 | 56.16 |  | Active | Active | Active | Active | Active | Active | 89.65 | 7.01 | 2.6 | 0.74 | inhibition [26]: Active; Activity [27]: Dose-dependent effect; Activity [22]: 79.84%; Activity [23]: 17.65%; Activity [24]: 2.46%; Activity [25]: 0.05%; Activity [28]: Dose-dependent effect
COc1ccc(-n2cc(C(=O)NC3c4cc5c(cc4[C@@H](c4cc(OC)c(OC)c(OC)c4)[C@H]4C(=O)OC[C@H]34)OCO5)nn2)cc1 (single isomer, unassigned) | 5.19 | 5.95 | 6.00 | 5.79 | 5.55 | 4.94 | 4.20 | 56.71 | 64.3 | Active | Active | Active | Active | Active | Active | Active | 91.01 | 6.76 | 1.83 | 0.4 | Activity [27]: Dose-dependent effect; Activity [22]: 88.89%; Activity [23]: 7%; Activity [24]: 3.12%; Activity [25]: 0.99%; Activity [28]: Dose-dependent effect
COc1cc([C@@H]2c3cc4c(cc3[C@@H](O[C@@H]3O[C@@H]5CO[C@@H](C)O[C@H]5[C@H](O)[C@H]3O)[C@H]3COC(=O)[C@H]23)OCO4)cc(OC)c1O [ETOPOSIDE] | 5.57 | 5.79 | 5.63 | 5.71 | 5.55 | 5.73 |  |  |  | Active |  |  |  |  |  |  |  |  |  |  | Activity [29]: 71.53%; Activity [30]: Active; Activity [31]: Active; Activity [32]: Active; Activity [33]: Active; Activity [34]: Active; Activity [35]: Active; Activity [36]: 91.09%; Activity [37]: 4.52%; Activity [38]: 3.86%; Activity [39]: 0.53%
